The target in assay [1] is T1, Parathyroid hormone/parathyroid hormone-related peptide receptor (Homo sapiens, UniProt Q03431).
T1 sequence (Q03431 whole entry): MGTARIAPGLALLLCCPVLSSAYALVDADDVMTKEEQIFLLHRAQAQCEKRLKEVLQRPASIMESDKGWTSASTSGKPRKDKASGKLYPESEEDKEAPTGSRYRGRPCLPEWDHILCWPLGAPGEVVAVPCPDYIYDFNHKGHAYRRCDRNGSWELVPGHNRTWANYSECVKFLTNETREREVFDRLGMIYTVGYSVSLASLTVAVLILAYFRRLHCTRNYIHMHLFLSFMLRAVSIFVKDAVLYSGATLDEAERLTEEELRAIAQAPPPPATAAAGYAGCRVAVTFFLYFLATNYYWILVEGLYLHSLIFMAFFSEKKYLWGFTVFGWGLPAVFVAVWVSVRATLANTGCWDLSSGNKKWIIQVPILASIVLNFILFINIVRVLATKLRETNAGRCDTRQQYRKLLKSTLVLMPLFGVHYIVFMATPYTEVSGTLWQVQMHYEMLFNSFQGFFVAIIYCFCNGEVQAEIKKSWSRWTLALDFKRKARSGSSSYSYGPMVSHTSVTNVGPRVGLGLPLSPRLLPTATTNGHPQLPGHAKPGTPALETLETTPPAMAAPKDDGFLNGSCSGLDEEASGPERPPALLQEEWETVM
The assay can be described thus: Activity at human PTH/PTH-related peptide receptor expressed in SAOS2 cells assessed as cAMP formation. It counts as functional, cell-based, SAOS-2. The procedure, abridged:
(§1)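 Nonconfluent cells grown at 37°C in DMEM with 10% FBS, refed 12–24 h before assay. Rinsed with warm PBS, detached with prewarmed EDTA (37°C, 5–10 min), spun at 300 × g for 5 min. Resuspended in HBSS/5 mM Hepes/0.1% BSA/0.5 mM IBMX, pH 7.4. cAMP read by AlphaScreen.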
(Cyclic AMP is a second messenger, typically raised through Gs and lowered through Gi signalling.)

Assay [2] concerns the target T1, Parathyroid hormone/parathyroid hormone-related peptide receptor. The assay can be described thus: Activity at human PTH/PTH-related peptide receptor expressed in HEK293 cells assessed as induction of luciferase activity by CRE-luciferase reporter assay. Format: functional, cell-based. (Reporter assays use an easily measured gene product as a stand-in for the process of interest.)

For assay [3] the target is unchanged. The assay can be described thus: Displacement of [125I]DPC-AJ1951 from PTH/PTH-related peptide receptor expressed in HKRK-B28 cells. Format: cell-based. The procedure, abridged:
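Whole HKRK-B28 cells plated at 30,000/well and incubated overnight at 37°C, 5% CO2. Incubated 3 h at room temperature, washed three times, bound radioactivity counted by scintillation.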

Assay [4] concerns the target T2, Parathyroid hormone/parathyroid hormone-related peptide receptor (Rattus norvegicus, UniProt P25961).
T2 sequence (P25961 whole entry): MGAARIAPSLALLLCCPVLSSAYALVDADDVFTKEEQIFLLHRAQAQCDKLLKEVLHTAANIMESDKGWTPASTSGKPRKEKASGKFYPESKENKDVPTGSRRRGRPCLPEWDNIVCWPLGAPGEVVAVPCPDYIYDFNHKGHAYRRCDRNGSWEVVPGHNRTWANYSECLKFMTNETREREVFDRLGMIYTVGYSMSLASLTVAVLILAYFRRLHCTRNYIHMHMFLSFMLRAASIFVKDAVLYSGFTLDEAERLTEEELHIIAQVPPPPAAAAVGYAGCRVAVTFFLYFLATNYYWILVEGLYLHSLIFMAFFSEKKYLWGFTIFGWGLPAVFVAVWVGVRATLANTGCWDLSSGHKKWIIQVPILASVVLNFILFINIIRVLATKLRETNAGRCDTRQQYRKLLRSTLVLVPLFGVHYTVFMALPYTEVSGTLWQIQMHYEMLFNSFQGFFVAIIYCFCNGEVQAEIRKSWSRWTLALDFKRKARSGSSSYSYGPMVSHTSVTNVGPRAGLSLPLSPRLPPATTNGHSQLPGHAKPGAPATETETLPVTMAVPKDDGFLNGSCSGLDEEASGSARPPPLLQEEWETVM
In words: Activity at rat PTH/PTH-related peptide receptor expressed in rat UMR106 cells assessed as cAMP formation. Format: functional, cell-based. The procedure, abridged:
as §1

For another assay, the species on record is Mus musculus. In words: Inhibition of bone mineralization in embryonic mouse metatarsal. Format: functional.

Active and inactive are the calls of the source. The rule behind the calls is not given here. Square brackets hold non-standard residues; d marks the D form. Peptide text beside a SMILES is read from it. * marks the point of attachment. X1 = O=C(c1ccccc1-c1c2ccc(=O)cc-2oc2cc(O)ccc12)*; hArg = N=C(N)NCCCC[C@H](N)C(=O)O; Nle = CCCC[C@H](N)C(=O)O; Aib = CC(C)(N)C(=O)O

Broadly, the EC50 is the concentration needed to bring the measured effect to its halfway point. A word on the IC50: it is the midpoint of a concentration-inhibition curve. Higher therefore signals a need for much substance. Take `CCCC[C@H](NC(=O)[C@H](CC(C)C)NC(=O)[C@H](CCC(N)=O)NC(=O)[C@@H](NC(=O)[C@H](CCC(=O)O)NC(=O)C(C)(C)NC(=O)[C@@H](NC(=O)C(C)(C)N)C(C)C)[C@@H](C)CC)C(=O)N[C@@H](Cc1cnc[nH]1)C(=O)N[C@@H](CCC(N)=O)C(=O)N[C@@H](CCCNC(=N)N)C(=O)N[C@@H](C)C(=O)N[C@@H](CCCCNC(=O)c1ccccc1-c1c2ccc(=O)cc-2oc2cc(O)ccc12)C(=O)N[C@@H](Cc1ccc(O)cc1)C(N)=O` (H-[Aib]V[Aib]EIQL[Nle]HQRAK(X1)Y-NH2): the EC50 amounted to 7.2 nM in assay [1] and 0.92 nM in assay [2]. Further, in assay [3], the IC50 is 13.5 nM.

On to `CCCC[C@H](NC(=O)[C@H](CC(C)C)NC(=O)[C@H](CCC(N)=O)NC(=O)[C@@H](NC(=O)[C@H](CCC(=O)O)NC(=O)C(C)(C)NC(=O)[C@@H](NC(=O)C(C)(C)N)C(C)C)[C@@H](C)CC)C(=O)N[C@@H](Cc1cnc[nH]1)C(=O)N[C@@H](CCC(N)=O)C(=O)N[C@@H](CCCCN=C(N)N)C(=O)N[C@@H](C)C(=O)N[C@@H](CCCCN)C(=O)N[C@@H](Cc1ccc(O)cc1)C(N)=O` (H-[Aib]V[Aib]EIQL[Nle]HQ[hArg]AKY-NH2), for which the EC50 in assay [2] is 0.06 nM. The same compound had an IC50 in assay [3] of 7.2 nM.

Consider `CCCC[C@H](NC(=O)[C@H](CC(C)C)NC(=O)[C@H](CCC(N)=O)NC(=O)[C@@H](NC(=O)[C@H](CCC(=O)O)NC(=O)C(C)(C)NC(=O)[C@@H](NC(=O)C(C)(C)N)C(C)C)[C@@H](C)CC)C(=O)N[C@@H](Cc1cnc[nH]1)C(=O)N[C@@H](CCC(N)=O)C(=O)N[C@@H](CCCN=C(N)N)C(=O)N[C@@H](C)C(=O)N[C@@H](CCCCN)C(=O)N[C@@H](Cc1ccc(O)cc1)C(=O)N[C@@H](CCCCNC(=O)c1ccccc1-c1c2ccc(=O)cc-2oc2cc(O)ccc12)C(N)=O` (H-[Aib]V[Aib]EIQL[Nle]HQRAKYK(X1)-NH2), for which the figures for the EC50 in assay [1] and in assay [2] were 20 nM and 1.1 nM, respectively. Also, in assay [3], the IC50 came to 98.2 nM.

Take `CCCC[C@H](NC(=O)[C@H](CC(C)C)NC(=O)[C@H](CCC(N)=O)NC(=O)[C@@H](NC(=O)[C@H](CCC(=O)O)NC(=O)[C@H](C)NC(=O)[C@@H](NC(=O)[C@H](C)N)C(C)C)[C@@H](C)CC)C(=O)N[C@@H](Cc1cnc[nH]1)C(=O)N[C@@H](CCC(N)=O)C(=O)N[C@@H](CCCCNC(=N)N)C(=O)N[C@@H](C)C(=O)N[C@@H](CCCCN)C(=O)N[C@@H](Cc1c[nH]c2ccccc12)C(=O)N[C@@H](Cc1ccc(O)cc1)C(N)=O` (H-AVAEIQL[Nle]HQ[hArg]AKWY-NH2): the EC50 in assay [4] was 129 nM; in assay [1] it was 1460 nM; in assay [2], 26 nM. The same compound gave a half-inhibitory concentration (IC50) in assay [3] of 2190 nM.

For the compound `CC[C@H](C)[C@H](NC(=O)[C@H](CCC(=O)O)NC(=O)[C@H](C)NC(=O)[C@@H](NC(=O)[C@H](C)N)C(C)C)C(=O)N[C@@H](CCC(N)=O)C(=O)N[C@@H](CC(C)C)C(=O)N[C@@H](CCSC)C(=O)N[C@@H](Cc1cnc[nH]1)C(=O)N[C@@H](CCC(N)=O)C(=O)N[C@@H](CCCCN=C(N)N)C(=O)N[C@@H](C)C(=O)N[C@@H](CCCCN)C(=O)N[C@@H](Cc1c[nH]c2ccccc12)C(N)=O` (H-AVAEIQLMHQ[hArg]AKW-NH2), the EC50 came to 155 nM in assay [4], 800 nM in assay [1] and 32 nM in assay [2]. Further, the IC50 in assay [3] was determined as 10500 nM.

For `CC[C@H](C)[C@H](NC(=O)[C@H](CCC(=O)O)NC(=O)C(C)(C)NC(=O)[C@@H](NC(=O)C(C)(C)N)C(C)C)C(=O)N[C@@H](CCC(N)=O)C(=O)N[C@@H](CC(C)C)C(=O)N[C@@H](CCSC)C(=O)N[C@@H](Cc1cnc[nH]1)C(=O)N[C@@H](CCC(N)=O)C(=O)N[C@@H](CCCCNC(=N)N)C(=O)N[C@@H](C)C(=O)N[C@@H](CCCCN)C(=O)N[C@@H](Cc1c[nH]c2ccccc12)C(=O)O` (H-[Aib]V[Aib]EIQLMHQ[hArg]AKW-OH), the result in the assay filed under Mus musculus was Active.

Take `CC[C@H](C)[C@H](NC(=O)[C@H](CCC(=O)O)NC(=O)[C@H](C)NC(=O)[C@@H](NC(=O)[C@H](C)N)C(C)C)C(=O)N[C@@H](CCC(N)=O)C(=O)N[C@@H](CC(C)C)C(=O)N[C@@H](CCSC)C(=O)N[C@@H](Cc1cnc[nH]1)C(=O)N[C@@H](CCC(N)=O)C(=O)N[C@@H](CCCCNC(=N)N)C(=O)N[C@@H](C)C(=O)N[C@@H](CCCCN)C(=O)N[C@@H](Cc1c[nH]c2ccccc12)C(=O)N[C@@H](CCCCNC(=O)c1ccccc1-c1c2ccc(=O)cc-2oc2cc(O)ccc12)C(N)=O` (H-AVAEIQLMHQ[hArg]AKWK(X1)-NH2): the EC50 came to 251 nM in assay [4], 1000 nM in assay [1] and 53 nM in assay [2]. The IC50 in assay [3] came out at 10100 nM.

Turning to `CCCC[C@H](NC(=O)[C@H](CC(C)C)NC(=O)[C@H](CCC(N)=O)NC(=O)[C@@H](NC(=O)[C@H](CCC(=O)O)NC(=O)[C@H](C)NC(=O)[C@@H](NC(=O)[C@H](C)N)C(C)C)[C@@H](C)CC)C(=O)N[C@@H](Cc1cnc[nH]1)C(=O)N[C@@H](CCC(N)=O)C(=O)N[C@@H](CCCCNC(=N)N)C(=O)N[C@@H](C)C(=O)N[C@@H](CCCCN)C(=O)N[C@@H](Cc1ccc(O)cc1)C(N)=O` (H-AVAEIQL[Nle]HQ[hArg]AKY-NH2), the concentration giving a half-maximal response (EC50) worked out at 344 nM in assay [4], 1430 nM in assay [1] and 13 nM in assay [2]. For the same compound, the IC50 in assay [3] turned out to be 10600 nM.

These data come from ChEMBL document CHEMBL1156459, “Discovery of a small molecule antagonist of the parathyroid hormone receptor by using an N-terminal parathyroid hormone peptide probe” (Proc Natl Acad Sci U S A, 2007).
